Data taken from PubChem BioAssay.
Unmarked numbers belong to inactive results. Results filed as inconclusive are left out. Calls of active or inactive are those of the source.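 How the source made its calls, unless noted: active means inhibition over a set limit, the all-compound mean plus 3 SD, in both replicate runs; inconclusive means over that limit in just one replicate run; inactive means at or under that limit in both runs.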

Columns and labels:
[1] = OD615 S. cerevisiae growth inhibition, permissive medium, pilot counter-assay, permissive growth control for S. cerevisiae lifespan shortening project (AID 705;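 active means growth inhibition above 25% in both replicates, a cutoff set 3 SD above the mean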); conditions: OD615, 24 h, at 10 µM, hits give high values
Summary of the method: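 Material: engineered DeaD yeast; compound dosing: one dose 10 µM, DMSO 0.25% final; measure: yeast growth inhibition indicated by reduced 24 h OD615; detection: OD615 turbidity read; incubation: cells pre-grown 4 h, then 24 h compound exposure, 30 °C humidified; medium: permissive synthetic complete medium with raffinose and galactose carbon sources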

[2] = Restrictive medium S. cerevisiae growth inhibition, OD615, pilot screen of yeast lifespan reduction project, restrictive growth control (AID 706;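 active means growth inhibition above a set limit, 3 SD over mean compound inhibition, in both replicates, cut at about 43% in these data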;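 further: modified DeaD lifespan yeast strain shifted to restrictive glucose medium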); conditions: OD615, 48 h, at 10 µM, hits give high values
Summary of the method: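 material = engineered S. cerevisiae DeaD strain | medium = glucose-based CSMM-D restrictive medium | times = 4 h pre-incubation, 48 h exposure at 30 °C | technique = OD615 absorbance reading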

[3] = viability gain of MRP-1-high H69AR cells under doxorubicin, pilot screen, MRP-1 activator project, CellTiter-Glo, duplicate (AID 807;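 active means viability increase at or above a cutoff of the median across tested compounds plus 3 SD, cut at about 8.5% in these data, passing the limit was not always enough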;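 further: compound pretreatment 18-22 h then 72 h combined with doxorubicin; 0% = doxorubicin alone and 100% = vehicle without doxorubicin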); conditions: H69AR viability with doxorubicin, CellTiter-Glo luminescence; at 10 µM; hits give high values
[4] = growth suppression of beta-catenin knockout HCT116, pilot screen, human colon tumor cells (AID 823;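 active means cell viability at or below a set limit in both duplicate runs, the limit being the all-compound median minus 4 SD, cut at about 23% in these data, passing the limit was not always enough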;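 further: 0% = wells killed by 20 µM Hyamine and 100% = untreated DMSO cell wells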); conditions: CellTiter-Glo, 60 h, at 10 µM, hits give low values
[5] = growth suppression of PTEN-deleted HCT116, pilot screen, cell-based, HCT116 clonal line, CellTiter-Glo (AID 824;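 active means viability at or below 27.92% in each of two runs, the all-compound median minus 4 SD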;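 further: 0% = 20 µM Hyamine control and 100% = vehicle cell control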); conditions: 60 h, at 10 µM, hits give low values
[6] = inhibitors of the yeast RAM network, pilot screen, dse1pr::URA3 reporter, 5-FOA selection (AID 869);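 further: 0% = DMSO wells with no growth and 100% = 10 µM 1-NA-PP1 with full growth; RAM network block rescues cells from 5-FOA so hits raise OD615 growth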; conditions: S. cerevisiae dse1pr::URA3 5-FOA growth, OD615, 2 d; at 10 µM; hits give high values; strain carries analog-sensitive mutant Cbk1 kinase
[7] = RAM signaling pathway blockade in yeast – S. cerevisiae, Pdr1DBD-CYC8 efflux-inhibited sensitized strain, primary screen (AID 1298;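 active means RAM network inhibition above 8.4% in each of two replicates, 3 SD over the compound average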;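 further: 0% = DMSO untreated cells without growth and 100% = 10 µM 1-NA-PP1 full growth; higher means more yeast growth rescued from 5-FOA killing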); conditions: S. cerevisiae cbk1-as DSE1-URA3 strain, 5-FOA growth OD615, 2 d; at 50 µM; hits give high values

| Structure (SMILES) | growth inhibition [1] | growth inhibition [2] | viability increase [3] | viability [4] | viability [5] | inhibition [6] | RAM network inhibition [7] |
| --- | --- | --- | --- | --- | --- | --- | --- |
| CC(C)CCN(C)C1CCN(C(=O)Nc2c(F)cccc2F)CC1 | 0.53% | -12.6% | -3.34% | 90.6% | 91.7% | 1.56% | 0.26% |
| O=C(O)CCc1n[nH]c(=S)[nH]c1=O | -5.76% | -17.3% | -1.6% | 102% | 106% | 0.76% | -0.69% |
| CCN=C1SC(CC(=O)NC(N)=O)C(=O)N1CC (stereo not given) | -12.5% | -17.8% | 0.51% | 101% | 101% | 1.3% | 1.66% |
| c1nc(N2CCNCC2)c2sc3nc(N4CCOCC4)c4c(c3c2n1)CCC4 | -0.055% | 6.55% | -6.75% | 2.54% (active) | 1.69% (active) | 2.3% | 7.31% |
| O=C(CCCc1ccccc1)NCc1cn2ccsc2n1 | -8.33% | 6.95% | 0.97% | 103% | 105% | 1.31% | 5.11% |
| Cc1cc(-c2ccco2)n(CC(=O)NCCN(C)C)n1 | -3.33% | 1.02% | -0.48% | 98.8% | 94.5% | 2.31% | 0.37% |
| COc1ccccc1N(CC(=O)Nc1ccc2c(c1)OCO2)S(=O)(=O)c1ccccc1 | -5.44% | -18.2% | -0.47% | 73.7% | 84% | 0.8% | 8.21% |
| Cc1ccccc1N1C(=O)C(Cl)=C(N2CCN(c3ccccc3)CC2)C1=O | -5.42% | -12.1% | -2.29% | 101% | 109% | 0.515% | 1.87% |
| CCOC(=O)N1CCN(C(=O)c2ccc3c(=O)n(CCC4=CCCCC4)c(=S)[nH]c3c2)CC1 | -6.92% | 3.16% | -7.23% | 49.1% | 45.5% | 3.38% | 4.35% |
| COc1ccc(-c2cn3c(C)c(C(=O)N4CCN(c5ccccc5)CC4)sc3n2)cc1 | -0.58% | -13.6% | -1.3% | 101% | 95.6% | 1.88% | 0.88% |
| Cc1ccc(NC(=O)CSc2nnc(Cc3cccn3C)n2-c2ccc(F)cc2)c(C)c1 | 4.68% | 8.61% | -3.99% | 93.2% | 81.2% | 2.25% | 2.03% |
| CCCN1Cc2cccc(C(=O)Nc3ccc4c(c3)OCCO4)c2C1=O | 0.22% | -5.64% | 0.47% | 106% | 97.2% | 1.35% | 2.75% |
| COC(=O)c1cc(OC)c(OC)cc1NC(=O)C1CCCO1 (stereo not given) | -6.67% | 1.77% | -0.93% | 105% | 99.8% | 0.545% | 4.85% |
| O=C1NC(c2cccs2)C(C(=O)c2ccccc2)C(O)(C(F)(F)F)N1 (stereo not given) | -0.14% | -7.88% | -0.03% | 94.8% | 90.4% | 0.61% | 0.87% |
| CC(=O)c1ccc(OCC(O)CN2CCN(c3ccccn3)CC2)cc1 (stereo not given) | 2.13% | 4.88% | 0.37% | 102% | 103% | 1.18% | 2.51% |
| Cc1c(C(=O)Nc2ccncc2)sc2nc(-c3ccccc3)cn12 | 0.39% | 9.21% | 2.2% | 89.2% | 89.2% | 0.99% | -1.99% |
| Cn1c(C(=O)NCCN2CCc3ccccc3C2)cc2c(=O)n(C)c3ccccc3c21 | -2.54% | 4.4% | -4.36% | 70.4% | 72.5% | 2.96% | 1.02% |
| CN(C)Cc1c(O)ccc2occ(C(O)c3ccccc3)c12 (stereo not given) | -13.2% | -4.58% | -3.71% | 77.2% | 82.5% | 1.07% | 4.33% |

| Structure (SMILES) | growth inhibition [1] | growth inhibition [2] | viability increase [3] | viability [4] | viability [5] | inhibition [6] | RAM network inhibition [7] |
| --- | --- | --- | --- | --- | --- | --- | --- |
| OCCCc1nc2n(n1)C(c1cccs1)C=C(c1ccccc1)N2 (stereo not given) | -17.7% | -5.79% | -4.73% | 83.6% | 84.7% | 3.25% | 3.92% |
| CCOC(=O)CSc1nnc(Cc2cc(=O)[nH]c(=O)[nH]2)n1-c1ccc(Cl)cc1 | -16.1% | -1.39% | 1.33% | 101% | 100% | 2.48% | 4.03% |
| CCOCCCNC(=O)Cc1cc(=O)[nH]c(=O)[nH]1 | -20.6% | -19.6% | -0.42% | 99.2% | 94.1% | 1.44% | 4.84% |
| Cc1ccc(/C(O)=C2\C(=O)C(=O)N(CCN(C)C)C2c2ccccc2F)cc1 (stereo not given) | -10.5% | -5.25% | -2.92% | 88.3% | 87.1% | -0.9% | -1.02% |
| COc1ccc(C(=O)CCC(=O)N2CCN(c3ccc(N4CCOCC4)nn3)CC2)cc1 | 4.94% | -0.495% | -2.69% | 102% | 93.8% | 1.65% | 2.53% |
| [O-]/[N+](=C/c1cccnc1)c1ccc(Br)cc1 | -11.4% | -4.11% | -4.72% | 93.8% | 94% | 2.69% | 8.64% |
| Cc1ccc(C(=O)NCc2ccc3c(c2)OCO3)cc1N1CCCC1=O | 5.69% | 4.36% | -1.36% | 91.7% | 98.2% | 0.635% | 4.17% |
| CC1(C)CC(=O)C=C(NCCc2ccc(S(N)(=O)=O)cc2)C1 | -8.44% | -12% | -0.64% | 94.3% | 96.2% | 1.18% | 1.82% |
| COc1ccccc1NC(=O)Nc1ccnn1C1CCCCC1 | -7.38% | -10.3% | -0.89% | 92.2% | 94.1% | 2.41% | 0.5% |
| COc1ccc(Br)cc1C1CC(=O)N2CN(Cc3ccccc3)CSC2=C1C#N (stereo not given) | 4.47% | 12.8% | -4.64% | 85% | 87.5% | 2.63% | 4.51% |
| CC(C)N1CCc2c(sc(NC(=O)c3ccc(S(=O)(=O)N4CCOCC4)cc3)c2C#N)C1 | -4.83% | -3.24% | -2.2% | 85.3% | 86.3% | 0.75% | 1.3% |
| Cc1c(NC(=O)C2CCCN2S(=O)(=O)c2ccccc2)c(=O)n(-c2ccccc2)n1C (stereo not given) | -8.82% | -10.2% | -1% | 97.3% | 107% | 2.12% | 0.05% |
| CCOC(=O)N1CCN(C(=O)c2ccc3c(SCC(=O)O)c4c(nc3c2)CCC4)CC1 | -7.38% | 3.22% | -1.86% | 102% | 93% | 0.9% | 2.81% |
| COc1ccc(-c2nc(-c3ccc(Br)o3)no2)cc1OC | -7.45% | -17.9% | -0.69% | 86.3% | 78.6% | 0.88% | 2.25% |
| Cn1cc(S(=O)(=O)CC(=O)Nc2ccc3c(c2)OCO3)c2ccccc21 | -1.92% | 4.48% | -2.54% | 95.9% | 92.1% | 0.5% | 5.14% |
| COc1ccc(C(=O)NCC(c2cccnc2)N2CCN(c3ccc(F)cc3)CC2)cc1OC (stereo not given) | -12.2% | -0.995% | -3.89% | 88.9% | 80.8% | 1.82% | 4.32% |
| N#CC1=C(N)SC(N)=C(C#N)C1C1CC=CCC1 (stereo not given) | -18.9% | -10.4% | -0.79% | 108% | 97.5% | 2.11% | 0.74% |
